According to ChEMBL document CHEMBL4706565, “Anti-glioma effects of 2-aminothiophene-3-carboxamide derivatives, ANO1 channel blockers” (Eur J Med Chem, 2020):
Calls of active or inactive are those of the source. No cut-off for these calls is given here.

Tests used:
U-251 [1] = assay: Inhibition of anchorage-independent colony formation in human U251 cells at 10 uM incubated for 14 days by crystal violet staining based soft agar colony formation assay; format: functional, cell-based; settings: time 14.0 day
Method in brief: (§1)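 Soft agar assay: 2.0×10^3 U251 cells in complete medium with 0.3% agar over a 0.6% bottom agar layer. Treated with compounds at 1-100 μM for 14 days, 37 °C, 5% CO2. Colonies stained with crystal violet for 24 h, whole wells photographed and colonies counted against DMSO control; n = 3.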

U-251 [2] = assay: Inhibition of colony formation in human U251 cells incubated for 14 days by crystal violet dye based assay; format: functional, cell-based; settings: dose 1-10 µM, time 14.0 day
Method in brief: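 U251 cells, 1.0×10^3 per well, treated with compound (1, 3 or 10 μM) for 2 weeks at 37 °C, 5% CO2. Colonies stained 24 h with crystal violet in methanol/formaldehyde/PBS, washed, extracted with 10% acetic acid and read at A570 nm. Compared against DMSO control.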

U-251 [3] = assay: Inhibition of anchorage-independent colony formation in human U251 cells at 100 uM incubated for 14 days by crystal violet staining based soft agar colony formation assay; format: functional; settings: U-251, 336 h, time 14 day; method in brief: as §1
U-251 [4] = assay: Upregulation of E-cadherin protein expression in human U251 cells incubated for 18 hrs by Western blot analysis; format: functional, cell-based; settings: dose 1-10 µM
Method in brief: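 U251 cells (5×10^5) treated with compounds for 18 h, lysed in NP40 buffer with protease inhibitors. 25 μg lysate run on SDS-PAGE and blotted for E-cadherin, β-actin as loading control. Primary antibodies at 1:1000 (actin 1:10000). Bands quantified by densitometry; one-way ANOVA.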

[5] = biological target: T1, Anoctamin-1 (Homo sapiens) (UniProt Q5XXA6); assay: Induction of ANO1 degradation in human U251 cells at 10 uM preincubated with compound for 6 hrs followed by treatment with proteasome inhibitor, MG132 for 18 hrs by western blot analysis; format: cell-based; settings: U-251, time 24.0 hrs
T1 sequence (whole entry): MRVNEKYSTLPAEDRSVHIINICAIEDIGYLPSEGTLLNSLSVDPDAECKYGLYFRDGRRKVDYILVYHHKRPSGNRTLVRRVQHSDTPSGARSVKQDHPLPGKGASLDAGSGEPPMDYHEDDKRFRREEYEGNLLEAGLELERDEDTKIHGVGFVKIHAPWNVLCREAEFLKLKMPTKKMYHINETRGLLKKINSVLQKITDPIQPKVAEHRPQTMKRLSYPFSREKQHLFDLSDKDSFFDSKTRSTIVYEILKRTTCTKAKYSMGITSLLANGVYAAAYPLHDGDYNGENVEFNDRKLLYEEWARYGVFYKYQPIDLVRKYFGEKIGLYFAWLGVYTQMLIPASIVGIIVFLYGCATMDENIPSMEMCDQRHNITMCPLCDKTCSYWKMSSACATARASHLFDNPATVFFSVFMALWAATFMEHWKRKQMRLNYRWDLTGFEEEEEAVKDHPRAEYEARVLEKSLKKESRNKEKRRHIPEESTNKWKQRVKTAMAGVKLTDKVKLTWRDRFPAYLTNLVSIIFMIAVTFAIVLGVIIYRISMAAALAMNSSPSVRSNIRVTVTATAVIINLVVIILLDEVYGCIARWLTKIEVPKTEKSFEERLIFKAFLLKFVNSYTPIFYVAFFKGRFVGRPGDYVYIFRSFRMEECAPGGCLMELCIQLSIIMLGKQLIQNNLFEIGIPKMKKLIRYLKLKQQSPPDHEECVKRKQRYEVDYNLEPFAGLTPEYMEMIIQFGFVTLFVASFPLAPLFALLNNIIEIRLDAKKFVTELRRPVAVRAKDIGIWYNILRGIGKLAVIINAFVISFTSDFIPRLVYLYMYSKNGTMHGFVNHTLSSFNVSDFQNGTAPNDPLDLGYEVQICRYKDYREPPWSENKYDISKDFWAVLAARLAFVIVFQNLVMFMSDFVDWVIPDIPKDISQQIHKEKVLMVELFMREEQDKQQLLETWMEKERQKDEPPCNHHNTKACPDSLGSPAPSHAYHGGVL
Method in brief: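 U251 cells (5×10^5) treated with 10 μM inhibitor for 24 h. Alternatively, treated 6 h with 10 μM inhibitor, then MG132 (20 μM, a proteasome inhibitor) for a further 18 h. NP40 lysates immunoblotted for ANO1, β-actin as loading control; band densitometry.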

U-87 MG = assay: Antiproliferative activity against human U87MG cells overexpressing ANO1 assessed as reduction in cell viability measured after 72 hrs by Celltiter-glo assay; format: functional, U-87MG ATCC
Method in brief: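 5.0×10^3 cells/well seeded, overnight, then compounds added as 1:4 serial dilutions in DMSO; viability read after 72 h with CellTiter-Glo luminescence. GI50 from fitted dose-response curves; triplicate wells, SD from three independent experiments. DMEM for U251 and U138, MEM for U87MG, both with 10% FBS and pen/strep, 37 °C, 5% CO2.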

[6] = biological target: T2, Protein tweety homolog 1 (Mus musculus) (UniProt Q9D3A9); assay: Inhibition of GFP-fused mouse TTYH1 channel expressed in HEK293A cells assessed as inhibition of channel current amplitude at 1 to 10 uM at membrane potential of +80 mV by patch clamp electrophysiology assay; format: cell-based; settings: HEK293-A, dose 1-10 µM
T2 sequence (whole entry): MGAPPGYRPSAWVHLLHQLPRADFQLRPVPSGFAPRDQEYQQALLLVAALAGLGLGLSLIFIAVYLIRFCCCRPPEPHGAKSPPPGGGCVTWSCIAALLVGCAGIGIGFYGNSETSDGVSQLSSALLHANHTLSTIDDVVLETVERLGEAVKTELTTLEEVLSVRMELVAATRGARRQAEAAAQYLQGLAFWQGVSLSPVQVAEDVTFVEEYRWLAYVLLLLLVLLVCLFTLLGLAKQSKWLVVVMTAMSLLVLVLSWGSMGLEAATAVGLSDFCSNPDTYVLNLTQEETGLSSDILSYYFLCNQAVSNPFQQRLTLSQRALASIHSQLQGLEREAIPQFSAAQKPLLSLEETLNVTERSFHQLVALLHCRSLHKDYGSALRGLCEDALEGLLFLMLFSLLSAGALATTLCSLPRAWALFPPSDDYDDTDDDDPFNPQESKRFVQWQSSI
Method in brief: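 Whole-cell recording at room temperature in HEK293A cells transfected with GFP-mANO1, GFP-mANO2 or GFP-mTTYH1. 1 s ramps from +80 to -80 mV, holding potential -10 mV. For ANO1/ANO2: pipette CsCl 146 mM with Ca-EGTA-NMDG, pH 7.3; bath NaCl-based, pH 7.3. For TTYH1: Tris-aspartate pipette (pH 7.2) and Tris-HCl bath (pH 7.4), with […] and BaCl2 added to block K+ channels, and hypotonic (220 mOsm/kg) bath. Washout recordings assessed reversibility.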

[7] = Antiproliferative activity against mouse primary astrocytes assessed as reduction in cell viability measured after 72 hrs by Celltiter-Glo luminescent assay; format: cell-based, Astrocyte
Method in brief: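 Primary astrocytes isolated from adult mouse brain by a previously reported method. 5.0×10^3 cells/well, compound as 1:4 serial DMSO dilutions, CellTiter-Glo viability at 72 h.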

| Compound | inhibition (U-251 [1]) | inhibition (U-251 [2]) | inhibition at 100 µM (U-251 [3]) [%] | Activity (U-251 [4]) | Activity [5] | GI50 (U-87 MG) [µM] | inhibition [6] | GI50 at 72 h [7] [µM] |
| --- | --- | --- | --- | --- | --- | --- | --- | --- |
| NC(=O)c1c(NC(=S)NC(=O)c2ccc(Cl)cc2)sc2c1CCC2 | inactive | Dose-dependent effect | 88 | Dose-dependent effect | inactive | 23.8 | inactive | 45.1 |
| CC(C)(C)C(=O)Nc1sc2c(c1C(N)=O)CCC(C(C)(C)C)C2 (stereo unspecified) | inactive | Dose-dependent effect | 95.7 | Dose-dependent effect | inactive | 31.5 | inactive | 94.8 |
